Here are results for two compounds from ChEMBL document CHEMBL4033721, “Design, synthesis and evaluation of indole-2-carboxamides with pan anti-mycobacterial activity” (Bioorg Med Chem, 2017).

Converted amounts (≈) assume the structure as drawn.

As usually defined, the MIC is the smallest concentration in the dilution series that meets the test's criterion for growth inhibition. Lower therefore signals inhibition by little substance.

Test system in one data set: not listed separately
Description: Antimycobacterial activity against Mycobacterium bolletii ATCC 14472 after 8 days by resazurin microtiter based colorimetric assay. The data set is classed as functional. As to conditions: Mycobacteroides abscessus, ATCC 14472, 192 h. Put shortly:
(§1)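 Resazurin microtiter plate MIC, read by visual scan for growth, in Mueller Hinton II broth. Strains include clinical isolates of M. abscessus complex, M. chelonae, M. avium, M. intracellulare, M. xenopi, P. aeruginosa PAO-1 and S. aureus ATCC 25923.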
On the technique in general: The colour change of resazurin is a common sign of viable cells or microbes.
Compound `Cc1cc(C)c2cc(C(=O)N[C@@H]3C[C@@H]4C[C@H]([C@H]3C)C4(C)C)[nH]c2c1` gave an MIC of 0.125 µg/mL (≈ 0.385 µM).
`Cc1cc(C)c2cc(C(=O)NC3CCCCCC3)[nH]c2c1` had an MIC of at most 0.06 µg/mL.

The subject of a further data set is Mycobacterium abscessus subsp. massiliense. In words: Inhibition of MmpL3 in Mycobacterium massiliense isolate 1513 assessed as reduction in trehalose dimycolate after 16 hrs using [1,2-14C]acetate labeled compounds by TLC analysis.
Conditions: not given
Summed up: (§2)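 Lipids were run on TLC in CHCl3:CH3OH:H2O 20:4:0.5. Cell wall-bound MAMEs were run in n-hexane:ethyl acetate 95:5, developed three times. Phosphorimaging read-out gave TMM/TDM ratios and MAME radioactivity relative to untreated control.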
As to `Cc1cc(C)c2cc(C(=O)N[C@@H]3C[C@@H]4C[C@H]([C@H]3C)C4(C)C)[nH]c2c1`, the inhibition result is “Dose-dependent effect”.

The test system of a further data set is Pseudomonas aeruginosa. In words: Antibacterial activity against Pseudomonas aeruginosa PAO1 after 8 days by resazurin microtiter based colorimetric assay. The data set is classed as functional. The settings on record: PAO1, 192 h. Put shortly:
as §1
In turn, `Cc1cc(C)c2cc(C(=O)N[C@@H]3C[C@@H]4C[C@H]([C@H]3C)C4(C)C)[nH]c2c1` came in with an MIC above 160 µg/mL.
In turn, `Cc1cc(C)c2cc(C(=O)NC3CCCCCC3)[nH]c2c1` had an MIC above 160 µg/mL.

Another data set relates to Mycobacterium abscessus subsp. massiliense. Description: Inhibition of MmpL3 in Mycobacterium massiliense isolate 1513 assessed as reduction in arabinogalactan after 16 hrs using [1,2-14C]acetate labeled compounds by TLC analysis.
Conditions: not given
Summed up: as §2
`Cc1cc(C)c2cc(C(=O)N[C@@H]3C[C@@H]4C[C@H]([C@H]3C)C4(C)C)[nH]c2c1`: the inhibition entry is “Dose-dependent effect”.

For another data set, the system named is Mycobacteroides chelonae. Description: Antimycobacterial activity against Mycobacterium chelonae ATCC 35752 after 8 days by resazurin microtiter based colorimetric assay. The data set is classed as functional. The settings on record: ATCC 35752, 192 h. Put shortly: as §1
Compound `Cc1cc(C)c2cc(C(=O)N[C@@H]3C[C@@H]4C[C@H]([C@H]3C)C4(C)C)[nH]c2c1` had an MIC of 0.125 µg/mL (≈ 0.385 µM).
The compound `Cc1cc(C)c2cc(C(=O)NC3CCCCCC3)[nH]c2c1` had an MIC of at most 0.06 µg/mL.

The next data set relates to Staphylococcus aureus. In words: Antibacterial activity against Staphylococcus aureus ATCC 25923 after 8 days by resazurin microtiter based colorimetric assay. The settings on record: ATCC 25923, 192 h. It is filed as functional. Summed up:
as §1
On to `Cc1cc(C)c2cc(C(=O)N[C@@H]3C[C@@H]4C[C@H]([C@H]3C)C4(C)C)[nH]c2c1`, for which the minimum inhibitory concentration (MIC) was above 160 µg/mL.
The same measure, in the same setting: the result for `Cc1cc(C)c2cc(C(=O)NC3CCCCCC3)[nH]c2c1` reads above 160 µg/mL.

For another data set, the system named is Mycobacteroides abscessus. In words: Bactericidal activity against Mycobacterium abscessus after 8 days by resazurin microtiter based colorimetric assay. It is filed as functional.
Conditions: not given
Summed up: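 MBC90 found by subculturing from the MIC wells onto 7H11 agar. Value is the lowest concentration cutting CFU by 90% versus the inoculum.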
With `Cc1cc(C)c2cc(C(=O)NC3CCCCCC3)[nH]c2c1`, the MBC90 came to 0.015 µg/mL (≈ 0.0527 µM).

For a further data set, the system named is Mycobacterium tuberculosis. In words: Antimycobacterial activity against Mycobacterium tuberculosis H37Rv MC2-6206 after 8 days by resazurin microtiter based colorimetric assay. It is filed as functional. As to conditions: H37Rv MC2-6206, 192 h. Put shortly:
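MIC was measured by resazurin microtiter colorimetric assay with visual growth scoring. Medium was 7H9-ADC–0.05% tyloxapol with 0.2% casaminoacids, 48 µg/ml pantothenate and 50 µg/ml L-leucine.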
Compound `Cc1cc(C)c2cc(C(=O)N[C@@H]3C[C@@H]4C[C@H]([C@H]3C)C4(C)C)[nH]c2c1` came in with an MIC of 0.0195 µg/mL (≈ 0.0601 µM).
Still for that read-out and setting: the result for `Cc1cc(C)c2cc(C(=O)NC3CCCCCC3)[nH]c2c1` reads 0.08 µg/mL (≈ 0.281 µM).

Another data set relates to Mycobacterium abscessus subsp. massiliense. Description: Inhibition of MmpL3 in Mycobacterium massiliense isolate 1513 assessed as reduction in trehalose monomycolate by measuring decrease in mycolic acid transfer to cell envelope after 16 hrs using [1,2-14C]acetate labeled compounds by TLC analysis.
Conditions: not given
Summed up:
as §2
Regarding `Cc1cc(C)c2cc(C(=O)N[C@@H]3C[C@@H]4C[C@H]([C@H]3C)C4(C)C)[nH]c2c1`, the inhibition entry was “Dose-dependent effect”.

Test system in a further data set: not listed separately
In words: Cytotoxicity against human THP1 cells assessed as reduction in cell viability after 3 days by CellTiter-Glo based luminescence assay. As to conditions: THP-1 cells, read-out: TD50. Put shortly:
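THP-1 cells in complete RPMI, made macrophage-like with 80 nM PMA overnight at 37°C, 5% CO2, then seeded and cultured 24 h. Cells got 10-point DMSO serial dilutions (top 50 µM, final DMSO 0.5%) for 3 days, with staurosporine as control. Viability read by CellTiter-Glo luminescence. IC50 (50% viability) came from a Levenberg–Marquardt curve fit.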
(ATP-based viability assays read luminescence as a measure of living cells.)
In the case of `Cc1cc(C)c2cc(C(=O)N[C@@H]3C[C@@H]4C[C@H]([C@H]3C)C4(C)C)[nH]c2c1`, the CC50 at 72 h was above 16.2 µg/mL.

Test system in the next data set: not listed separately
Description: Selectivity index, ratio of TD50 for human THP1 cells to MIC for Mycobacterium massiliense isolate CRM0019. The data set is classed as toxicity. As to conditions: THP-1 cells, read-out: Selectivity Index. Summed up:
(§3)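 Ratio of THP-1 cytotoxicity to resazurin-assay MIC. Cytotoxicity: THP-1 cells were differentiated with 80 nM PMA overnight, plated for 24 h, then given 10-point DMSO dilutions (top 50 μM, 0.5% final DMSO) for 3 days at 37°C, 5% CO₂. ATP luminescence was read, with a staurosporine control. IC₅₀ = concentration giving 50% viability, from a Levenberg–Marquardt curve fit.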
Regarding `Cc1cc(C)c2cc(C(=O)N[C@@H]3C[C@@H]4C[C@H]([C@H]3C)C4(C)C)[nH]c2c1`, the selectivity ratio was above 130.

In a further data set the test system is Mycobacterium xenopi. In words: Antimycobacterial activity against wild type Mycobacterium xenopi isolate 4042 after 8 days by resazurin microtiter based colorimetric assay. As to conditions: isolate 4042, 192 h. The data set is classed as functional. Summed up:
as §1
`Cc1cc(C)c2cc(C(=O)N[C@@H]3C[C@@H]4C[C@H]([C@H]3C)C4(C)C)[nH]c2c1` gave an MIC of 0.25 to 1 µg/mL (≈ 0.77 to 3.08 µM).
Still for that read-out and setting: the result for `Cc1cc(C)c2cc(C(=O)NC3CCCCCC3)[nH]c2c1` reads 0.06 to 0.12 µg/mL (≈ 0.211 to 0.422 µM).

Another data set relates to Mycobacterium avium. In words: Antimycobacterial activity against Mycobacterium avium isolate 104 after 8 days by resazurin microtiter based colorimetric assay. The data set is classed as functional. The settings on record: isolate 104, 192 h. Summed up:
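M. avium 104 MICs were read by resazurin microtiter colorimetric assay in 96-well plates, with growth scored visually, in Mueller Hinton II medium.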
Regarding `Cc1cc(C)c2cc(C(=O)N[C@@H]3C[C@@H]4C[C@H]([C@H]3C)C4(C)C)[nH]c2c1`, the MIC stood at 2 µg/mL (≈ 6.16 µM).
Consider `Cc1cc(C)c2cc(C(=O)NC3CCCCCC3)[nH]c2c1`, for which inhibition of growth (MIC) required 2 µg/mL (≈ 7.03 µM).

The subject of the next data set is Mycolicibacterium smegmatis. Description: Antimycobacterial activity against Mycobacterium smegmatis isolate MC2 155 after 8 days by resazurin microtiter based colorimetric assay. It is filed as functional. The settings on record: str. MC2 155, 192 h.
`Cc1cc(C)c2cc(C(=O)N[C@@H]3C[C@@H]4C[C@H]([C@H]3C)C4(C)C)[nH]c2c1` returned a minimum inhibitory concentration (MIC) of 1.25 to 2.5 µg/mL (≈ 3.85 to 7.7 µM).
On the same count and under the same terms, to `Cc1cc(C)c2cc(C(=O)NC3CCCCCC3)[nH]c2c1` belongs 0.625 µg/mL (≈ 2.2 µM).

Another data set deals with Mycobacteroides abscessus. In words: Antimycobacterial activity against Mycobacterium abscessus isolate DCI 21 after 8 days by resazurin microtiter based colorimetric assay. The data set is classed as functional. As to conditions: isolate DCI 21, 192 h. Put shortly: as §1
For the compound `Cc1cc(C)c2cc(C(=O)N[C@@H]3C[C@@H]4C[C@H]([C@H]3C)C4(C)C)[nH]c2c1`, the MIC was determined as 0.125 µg/mL (≈ 0.385 µM).
Consider `Cc1cc(C)c2cc(C(=O)NC3CCCCCC3)[nH]c2c1`, for which the MIC was at most 0.06 µg/mL.

Test system in the next data set: not listed separately
Description: Antimycobacterial activity against Mycobacterium massiliense isolate CRM0019 after 8 days by resazurin microtiter based colorimetric assay. The data set is classed as functional, Mycobacterium abscessus subsp. massiliense. The settings on record: Mycobacteroides abscessus, isolate CRM0019, 192 h. Summed up:
as §1
Compound `Cc1cc(C)c2cc(C(=O)N[C@@H]3C[C@@H]4C[C@H]([C@H]3C)C4(C)C)[nH]c2c1` came in with an MIC of 0.125 µg/mL (≈ 0.385 µM).
Turning to `Cc1cc(C)c2cc(C(=O)NC3CCCCCC3)[nH]c2c1`, the MIC is at most 0.06 µg/mL.

Test system in another data set: not listed separately
In words: Selectivity index, ratio of TD50 for human THP1 cells to MIC for Mycobacterium tuberculosis H37Rv MC2-6206. It is filed as toxicity. As to conditions: THP-1 cells, read-out: Selectivity Index. Summed up: as §3
`Cc1cc(C)c2cc(C(=O)N[C@@H]3C[C@@H]4C[C@H]([C@H]3C)C4(C)C)[nH]c2c1`: the selectivity ratio was above 830.

Test system in a further data set: not listed separately
In words: Antimycobacterial activity against Mycobacterium massiliense isolate CIP108297 after 8 days by resazurin microtiter based colorimetric assay. The data set is classed as functional, Mycobacterium abscessus subsp. massiliense. The settings on record: Mycobacteroides abscessus, isolate CIP108297, 192 h. Put shortly:
as §1
For `Cc1cc(C)c2cc(C(=O)N[C@@H]3C[C@@H]4C[C@H]([C@H]3C)C4(C)C)[nH]c2c1`, the minimal inhibitory concentration (MIC) came to 0.125 µg/mL (≈ 0.385 µM).
With `Cc1cc(C)c2cc(C(=O)NC3CCCCCC3)[nH]c2c1`, the MIC is at most 0.06 µg/mL.

Test system in the next data set: not listed separately
In words: Selectivity index, ratio of TD50 for human THP1 cells to MIC for Mycobacterium bolletii ATCC 14472. The data set is classed as toxicity. As to conditions: THP-1 cells, read-out: Selectivity Index. Summed up:
as §3
Consider `Cc1cc(C)c2cc(C(=O)N[C@@H]3C[C@@H]4C[C@H]([C@H]3C)C4(C)C)[nH]c2c1`, for which the selectivity ratio was above 130.

The subject of a further data set is Mycobacterium avium-intracellulare. Description: Antimycobacterial activity against Mycobacterium avium-intracellulare isolate 1956 after 8 days by resazurin microtiter based colorimetric assay. The data set is classed as functional. The settings on record: isolate 1956, 192 h. Summed up:
as §1
`Cc1cc(C)c2cc(C(=O)N[C@@H]3C[C@@H]4C[C@H]([C@H]3C)C4(C)C)[nH]c2c1` registered an MIC of 2 µg/mL (≈ 6.16 µM).
As for `Cc1cc(C)c2cc(C(=O)NC3CCCCCC3)[nH]c2c1`, the MIC came out at 4 µg/mL (≈ 14.1 µM).

Test system in a further data set: not listed separately
In words: Selectivity index, ratio of TD50 for human THP1 cells to MIC for Mycobacterium chelonae ATCC 35752. As to conditions: THP-1 cells, read-out: Selectivity Index. The data set is classed as toxicity. Summed up:
as §3
Turning to `Cc1cc(C)c2cc(C(=O)N[C@@H]3C[C@@H]4C[C@H]([C@H]3C)C4(C)C)[nH]c2c1`, the selectivity ratio is above 130.

Test system in another data set: not listed separately
Description: Selectivity index, ratio of TD50 for human THP1 cells to MIC for Mycobacterium abscessus isolate DCI 21. The data set is classed as toxicity. As to conditions: THP-1 cells, read-out: Selectivity Index. Summed up:
as §3
Consider `Cc1cc(C)c2cc(C(=O)N[C@@H]3C[C@@H]4C[C@H]([C@H]3C)C4(C)C)[nH]c2c1`, for which the selectivity ratio is above 130.

The test system of the next data set is Mycobacteroides abscessus. Description: Antimycobacterial activity against Mycobacterium abscessus ATCC 19977 after 8 days by resazurin microtiter based colorimetric assay. It is filed as functional. The settings on record: ATCC 19977, 192 h. Put shortly: as §1
Regarding `Cc1cc(C)c2cc(C(=O)N[C@@H]3C[C@@H]4C[C@H]([C@H]3C)C4(C)C)[nH]c2c1`, the lowest concentration to inhibit growth (MIC) was 0.125 µg/mL (≈ 0.385 µM).
`Cc1cc(C)c2cc(C(=O)NC3CCCCCC3)[nH]c2c1` had a minimal inhibitory concentration (MIC) of at most 0.06 µg/mL.
